Laboratory results reported in ChEMBL document CHEMBL1124437, “Analogues of cisplatin derived from diaminodideoxytetritols. Synthesis and activity against the ADJ/PC6 plasmacytoma in mice” (J Med Chem, 1989).

Experiments:
[1] = test system: Mus musculus; assay: Antitumor activity against ADJ/PC6 tumor subcutaneously implanted into female intraperitoneal compound administration; assay type: functional, organism-based
Summary of the method: (§1)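 ADJ/PC6 plasmacytoma implanted subcutaneously in female Balb-C mice, with compound given by intraperitoneal injection. Four dose levels were tested (5, 25, 125 and 625 mg per kg), six mice per dose. LD50 is the 50% lethal dose, ED90 is the dose giving 90% tumor regression, and therapeutic index = LD50/ED90.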

[2] = Therapeutic index is the ratio of LD50 to ED90
Summary of the method: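 In female Balb-C mice bearing subcutaneous ADJ/PC6 tumor, dosed ip or po at 5, 25, 125 and 625 mg per kg (six animals per dose). Therapeutic index is the 50% lethal dose divided by the dose causing 90% tumor regression (LD50/ED90).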

[3] = test system: Mus musculus; assay: Compound was screened for antitumor activity against ADJ/PC6 tumor subcutaneously implanted into female intraperitoneal compound administration; assay type: functional, organism-based; summary of the method: as §1

Substance	TI [2]	further results
CISPLATIN [listing 1 of 2 here]		LD50 [1]: 13 mg/kg
CISPLATIN [listing 2 of 2 here]	8.1	
cis-dichloro(cis-5,6-diamino-1,3-dioxepane)platinum (II) [listing 1 of 2 here]		LD50 [3]: 41.5 mg/kg
cis-dichloro(cis-5,6-diamino-1,3-dioxepane)platinum (II) [listing 2 of 2 here]	4.1	
